Series [1] relates to phosphorylated (active) NFκB p65 (pS529). The series can be described thus: Intracellular staining, phosphorylated NFκB p65. The conditions noted are these: AsPC-1; 2.4 μg/mL; 6 hours; flow cytometry; vs vehicle control; average of 3 experiments; student's T test. Format: cell-based, human. An outline of the steps:
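AsPC-1 cells were treated 6 h with 2.4 μg/mL test compound or vehicle control. After trypsinization, 4% paraformaldehyde fixation and ice-cold ethanol permeabilization, cells were stained directly 1 h RT with PE-conjugated mouse anti-NFκB p65 (pS529) or mouse IgG isotype; no secondary. Gates were set against the isotype. Flow cytometry, 20,000 events; Student's t test vs vehicle, mean of 3 experiments.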
Background: A flow cytometer gives signals particle by particle.

For the next series, the system named is A549 NFκB-luc cell line. The experiment in a line: Cytotoxicity in A549/NFκB-luc reporter cell line. The class given is cell-based. The conditions noted are these: 6 hours treatment. An outline of the steps:
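A549 cells stably carrying an NFκB-driven luciferase reporter, kept in DMEM with 10% FBS, penicillin/streptomycin and 100 μg/mL hygromycin B. Plated at 5 x 10^4 cells/well and allowed to adhere. Given 100 ng/ml TNF-α plus test compound (serial dilutions 0.00013–5 μg/mL) or vehicle for 6 h. Detergent-lysed; lysate equilibrated 30 min with ethidium bromide; fluorescence read at ex 340/em 590 nm.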

The test system of the next series is MIA PaCa-2. The series can be described thus: Markers of apoptosis. Format: cell-based, human. The conditions noted are these: 2.4 μg/mL, with the assays used. An outline of the steps:
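Caspase-3/7 luminescence. MIA PaCa-2 cells in DMEM with 5% horse serum and 10% FBS. 10,000 cells/well, adhered overnight, then given 2.4 μg/mL test compound or vehicle for 1, 3, 6 or 24 h. Equal volume of pro-luminescent DEVD substrate added, 30–60 min at RT with shaking, luminescence read. Expressed as fold over vehicle; Student's t test.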

Series [2] concerns TNF-related apoptosis-inducing ligand (TRAIL). The series can be described thus: Intracellular staining, TRAIL in AsPC-1. The class given is cell-based, human. The conditions noted are these: 2.4 μM, 6 hours, flow cytometry, average of 3 experiments, vs vehicle.
For series [3], the system named is phosphorylated Fos Ser 32. The series can be described thus: Intracellular staining, phosphorylated Fos in AsPC-1. The class given is cell-based, human. The note with it: 2.4 μM, 6 hours, flow cytometry, average of 3 experiments, vs vehicle.
A further series relates to MIA PaCa2. The experiment in a line: TUNEL, MIA PaCa-2. Format: cell-based, human. The note with it: 2.4 μg/mL, 24 hours (method), flow cytometry, average of 3 experiments. An outline of the steps:
(§1)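 Cells (BxPC-3 and PANC-1 in complete RPMI with 10% FBS; MIA PaCa-2 in DMEM with 5% horse serum plus 10% FBS) were seeded at 500,000 per 6-well well and adhered overnight. They received 2.4 μg/mL test compound or vehicle for 24 h, then were trypsinized, fixed (4% paraformaldehyde) and ethanol-permeabilized. TdT/fluorescein-12-dUTP labelling ran 60 min at 37°C, stopped with 20mM EDTA. Flow cytometry, 20,000 events; Student's t test vs vehicle.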

The subject of a further series is IL-8. The series can be described thus: IL-8 ELISA, AsPC-1. The class given is cell-based, human. The conditions noted are these: 2.4 μg/mL, 6 hours, compared to controls, significant, average of 3 experiments. In general terms: ELISA stands for enzyme-linked immunosorbent assay.
Series [4] deals with phosphorylated cyclin D1 Thr 286. The series can be described thus: Intracellular staining, phosphorylated cyclin D1 in AsPC-1. The class given is cell-based, human. The note with it: 2.4 μM, 6 hours, flow cytometry, average of 3 experiments, not statistically significant (student's T test). In short, it runs like this: (§2)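 AsPC-1 cells (complete RPMI, 10% FBS, 37°C, 5% CO2) were exposed 6 h to test compound or vehicle control. They were trypsinized, fixed in 4% paraformaldehyde and permeabilized with ice-cold ethanol. Unconjugated primary antibody to the phospho-epitope (or rabbit IgG isotype) was applied 1 h RT, then PE-conjugated secondary 30 min RT. Flow cytometry, 20,000 events; Student's t test vs vehicle on the mean of 3 experiments.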

For a further series, the system named is PANC-1. The series can be described thus: TUNEL, PANC-1. The class given is cell-based, human. The conditions noted are these: 2.4 μg/mL, 24 hours (method), flow cytometry, average of 3 experiments. An outline of the steps:
as §1

The test system of another series is TLR-3. The experiment in a line: Intracellular staining, TLR-3 in AsPC-1. The conditions noted are these: 2.4 μM, 6 hours, flow cytometry, average of 3 experiments, vs vehicle. The class given is cell-based, human.
For the next series, the system named is BxPC-3. The experiment in a line: TUNEL, BxPC-3. The class given is cell-based, human. The conditions noted are these: 2.4 μg/mL, 24 hours (method), flow cytometry, average of 3 experiments. In short, it runs like this: as §1
Another series deals with TNFAIP3. The experiment in a line: Intracellular staining, TNFAIP3 in AsPC-1. The class given is cell-based, human. The note with it: 2.4 μM, 6 hours, flow cytometry, average of 3 experiments, vs vehicle.
A further series relates to IKKα. The series can be described thus: Intracellular staining, IKKα in AsPC-1. The class given is cell-based, human. The note with it: 2.4 μM, 6 hours, flow cytometry, average of 3 experiments, vs vehicle.
The subject of the next series is TLR-1. The series can be described thus: Intracellular staining, TLR-1 in AsPC-1. Format: cell-based, human. The note with it: 2.4 μM, 6 hours, flow cytometry, average of 3 experiments, vs vehicle.
The test system of series [5] is phosphorylated GSK3β Ser9. The series can be described thus: Intracellular staining, phosphorylated GSK3β in AsPC-1. Format: cell-based, human. The conditions noted are these: 2.4 μM, 6 hours, flow cytometry, average of 3 experiments, not statistically significant (student's T test). In short, it runs like this:
as §2

The next series deals with HUVEC cells. The series can be described thus: Endothelial tube formation assay. The class given is cell-based. The note with it: single experiment, preliminary, data not shown.
The test system of a further series is IRAK. The series can be described thus: Intracellular staining, IRAK in AsPC-1. Format: cell-based, human. The note with it: 2.4 μM, 6 hours, flow cytometry, average of 3 experiments, vs vehicle.
For a further series, the system named is phosphorylated Elk. The experiment in a line: Intracellular staining, phosphorylated Elk in AsPC-1. Format: cell-based, human. The conditions noted are these: 2.4 μM, 6 hours, flow cytometry, average of 3 experiments, vs vehicle.
A further series has as its system phosphorylated Jun Ser73. The series can be described thus: Intracellular staining, phosphorylated Jun in AsPC-1. Format: cell-based, human. The note with it: 2.4 μM, 6 hours, flow cytometry, average of 3 experiments, vs vehicle.
Series [6] deals with phosphorylated Akt Ser 473. The series can be described thus: Intracellular staining, phosphorylated AKT in AsPC-1. The class given is cell-based, human. The note with it: 2.4 μM, 6 hours, flow cytometry, average of 3 experiments, not statistically significant (student's T test). In short, it runs like this:
as §2

On to `COc1ccc(/C=C/CCCC[C@H](C)[C@H](O)[C@@H](O)[C@H]2NC(=O)CC3(O)NC(=O)CC3NC(=O)C[C@@H](O)CNC(=O)CN(C)C(=O)[C@@H](Cc3c(C(=O)O)[nH]c4ccccc34)NC(=O)CNC(=O)[C@H]2O)cc1` (some centres unmarked) [microsclerodermin A], for which, in series [1], the “Levels of phosphorylated (active) NFκB p65 (pS529)” value is listed as “significantly reduced”. In addition, the “Cytotoxicity in reporter cell line (in words)” value in the series on A549 NFκB-luc cell line is listed as “little or no cytotoxicity”. For the same molecule, the Markers of apoptosis result in the series on MIA PaCa-2 is given as “no markers of apoptosis were seen”. Further, the “Change in expression, TRAIL” value in series [2] is recorded as “No significant changes”. For the same molecule, the “Level of phosphorylated Fos” value in [3] is given as “statistically significantly upregulated”. Besides, the “DNA fragmentation (TUNEL)” value in the series on MIA PaCa2 is on record as “not detected”. The “Increase in IL-8 production” value in the series on IL-8 is on record as “about 2.5 fold”. Besides, the “Level of phosphorylated cyclin D1” value in series [4] is listed as “increased”. For the same molecule, the “Apoptosis (TUNEL DNA fragmentation)” value in the series with PANC-1 and in the series on BxPC-3 was “induced statistically significant apoptosis” each time. In the series on TLR-3, the “Change in expression, TLR-3” value is listed as “No significant changes”. Besides, the “Change in protein level, TNFAIP3” value in the series with TNFAIP3 is recorded as “no changes at the protein level”. The “Change in protein level, IKKα” value in the series with IKKα is “no changes at the protein level”. The “Change in expression, TLR-1” value in the series with TLR-1 is given as “No significant changes”. Further, in [5], the “Level of phosphorylated (inactive) GSK3β” value is “increased”. Further, the Endothelial tube formation entry in the series with HUVEC cells is recorded as “decreased tube formation”. Besides, in the series on IRAK, the “Change in expression, IRAK” value is recorded as “No significant changes”. Also, the “Change in expression, phosphorylated Elk” value in the series with phosphorylated Elk is on record as “No significant changes”. The “Level of phosphorylated Jun” value in the series on phosphorylated Jun Ser73 was “statistically significantly upregulated”. Also, the “Level of phosphorylated AKT” value in series [6] is listed as “increased”.

The values are drawn from article PMC4934660 (Investigational new drugs, 2014).
